# Data as given in ChEMBL document CHEMBL5653631, “A Potent and Selective ULK1 Inhibitor Suppresses Autophagy and Sensitizes Cancer Cells to Nutrient Stress” (iScience, 2018).
# Columns and labels:
# [1] = molecular target: Ribosomal protein S6 kinase alpha-6 (Homo sapiens) (UniProt Q9UK32); experiment: Inhibition of human recombinant RSK4 at 40 nM in presence of ATP by radiometric assay relative to control
# [2] = molecular target: Proto-oncogene tyrosine-protein kinase Src (Homo sapiens) (UniProt P12931); experiment: Inhibition of human recombinant SRC at 40 nM in presence of ATP by radiometric assay relative to control
# [3] = molecular target: Cyclin-dependent kinase 9 (Homo sapiens) (UniProt P50750); experiment: Inhibition of human recombinant CDK9 at 40 nM related to control ULK1
# [4] = molecular target: T1, NUAK family SNF1-like kinase 1 (Homo sapiens) (UniProt O60285); experiment: Inhibition of human recombinant NuaK1 at 40 nM related to control ULK1
# T1 sequence (whole entry): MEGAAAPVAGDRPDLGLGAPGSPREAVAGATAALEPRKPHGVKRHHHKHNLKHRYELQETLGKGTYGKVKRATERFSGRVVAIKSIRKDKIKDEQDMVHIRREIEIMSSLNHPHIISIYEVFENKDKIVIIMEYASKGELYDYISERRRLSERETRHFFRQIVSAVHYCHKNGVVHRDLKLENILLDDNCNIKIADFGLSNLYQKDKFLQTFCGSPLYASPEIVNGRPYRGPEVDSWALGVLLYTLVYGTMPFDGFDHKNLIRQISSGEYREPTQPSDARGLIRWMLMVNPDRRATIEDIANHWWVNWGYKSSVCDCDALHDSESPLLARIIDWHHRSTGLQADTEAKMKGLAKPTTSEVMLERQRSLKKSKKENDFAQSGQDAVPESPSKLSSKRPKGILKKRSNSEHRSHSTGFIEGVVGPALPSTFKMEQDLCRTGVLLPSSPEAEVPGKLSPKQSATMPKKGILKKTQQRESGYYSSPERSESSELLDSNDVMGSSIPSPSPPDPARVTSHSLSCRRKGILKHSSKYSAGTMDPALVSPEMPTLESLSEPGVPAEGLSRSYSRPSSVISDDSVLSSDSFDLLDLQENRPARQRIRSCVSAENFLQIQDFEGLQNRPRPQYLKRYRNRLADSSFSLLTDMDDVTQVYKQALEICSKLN
# [5] = molecular target: Tyrosine-protein kinase CSK (Homo sapiens) (UniProt P41240); experiment: Inhibition of human recombinant CSK at 15 nM in presence of ATP by radiometric assay relative to control
# [6] = molecular target: Mitogen-activated protein kinase 11 (Homo sapiens) (UniProt Q15759); experiment: Inhibition of human recombinant p38beta at 15 nM in presence of ATP by radiometric assay relative to control
# [7] = molecular target: T2, Serine/threonine-protein kinase D3 (Homo sapiens) (UniProt O94806); experiment: Inhibition of human recombinant PKD3 at 15 nM related to control ULK1
# T2 sequence (whole entry): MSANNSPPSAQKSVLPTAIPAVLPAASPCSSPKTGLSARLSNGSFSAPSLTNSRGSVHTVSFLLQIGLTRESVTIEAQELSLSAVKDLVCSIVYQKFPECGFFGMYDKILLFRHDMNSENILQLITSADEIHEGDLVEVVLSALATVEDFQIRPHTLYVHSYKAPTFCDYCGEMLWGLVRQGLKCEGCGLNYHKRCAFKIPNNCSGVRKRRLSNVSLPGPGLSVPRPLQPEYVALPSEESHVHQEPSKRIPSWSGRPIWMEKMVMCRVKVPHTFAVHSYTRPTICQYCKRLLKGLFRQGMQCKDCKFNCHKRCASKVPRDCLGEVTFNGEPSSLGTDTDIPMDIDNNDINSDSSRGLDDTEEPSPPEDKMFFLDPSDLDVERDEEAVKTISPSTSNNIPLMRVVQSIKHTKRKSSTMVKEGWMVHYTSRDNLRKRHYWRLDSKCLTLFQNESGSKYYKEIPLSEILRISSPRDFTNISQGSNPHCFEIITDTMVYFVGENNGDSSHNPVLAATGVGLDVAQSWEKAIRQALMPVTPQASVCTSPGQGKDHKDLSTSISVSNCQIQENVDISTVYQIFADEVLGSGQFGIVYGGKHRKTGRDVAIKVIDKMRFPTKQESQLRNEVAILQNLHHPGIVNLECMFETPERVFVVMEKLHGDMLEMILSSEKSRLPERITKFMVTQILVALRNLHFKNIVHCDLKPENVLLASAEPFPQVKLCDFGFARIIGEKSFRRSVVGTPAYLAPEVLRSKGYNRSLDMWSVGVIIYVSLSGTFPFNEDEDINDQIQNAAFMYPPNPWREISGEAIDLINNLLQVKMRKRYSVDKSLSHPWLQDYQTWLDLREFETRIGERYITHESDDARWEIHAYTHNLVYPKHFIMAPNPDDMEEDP
# [8] = molecular target: T3, Aurora kinase C (Homo sapiens) (UniProt Q9UQB9); experiment: Inhibition of human recombinant AurC at 500 nM in presence of ATP by radiometric assay relative to control
# T3 sequence (whole entry): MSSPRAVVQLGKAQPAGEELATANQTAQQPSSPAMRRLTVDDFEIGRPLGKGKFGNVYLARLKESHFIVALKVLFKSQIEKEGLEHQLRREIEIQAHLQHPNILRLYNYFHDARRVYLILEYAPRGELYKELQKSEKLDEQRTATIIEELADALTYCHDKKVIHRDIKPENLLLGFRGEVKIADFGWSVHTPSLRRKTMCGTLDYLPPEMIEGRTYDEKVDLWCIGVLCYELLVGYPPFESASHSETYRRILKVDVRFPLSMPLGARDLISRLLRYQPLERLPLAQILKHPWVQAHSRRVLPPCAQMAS
# In short: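 Part of a radiometric in vitro activity panel of 327 recombinant human kinases. Each kinase was tested in duplicate at one inhibitor concentration. Activity remaining was expressed as a percentage of the vehicle control, and percent inhibition was taken as 100 minus that value.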
# [9] = molecular target: Mitogen-activated protein kinase 11 (Homo sapiens) (UniProt Q15759); experiment: Inhibition of human recombinant p38beta at 500 nM related to control ULK1
# Mitogen-activated protein kinase 11 (Homo sapiens), sequence (Q15759 whole entry): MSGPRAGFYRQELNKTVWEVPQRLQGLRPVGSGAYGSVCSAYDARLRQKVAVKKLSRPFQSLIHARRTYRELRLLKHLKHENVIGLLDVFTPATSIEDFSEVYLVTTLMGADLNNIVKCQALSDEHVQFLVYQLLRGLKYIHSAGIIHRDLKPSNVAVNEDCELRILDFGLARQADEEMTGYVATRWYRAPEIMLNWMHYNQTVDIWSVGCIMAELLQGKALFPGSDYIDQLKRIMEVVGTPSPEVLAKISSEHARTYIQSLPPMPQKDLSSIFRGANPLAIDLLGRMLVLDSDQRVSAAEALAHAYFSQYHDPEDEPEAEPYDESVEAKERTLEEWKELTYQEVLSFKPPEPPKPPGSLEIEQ
# Ribosomal protein S6 kinase alpha-6 (Homo sapiens), sequence (Q9UK32 whole entry): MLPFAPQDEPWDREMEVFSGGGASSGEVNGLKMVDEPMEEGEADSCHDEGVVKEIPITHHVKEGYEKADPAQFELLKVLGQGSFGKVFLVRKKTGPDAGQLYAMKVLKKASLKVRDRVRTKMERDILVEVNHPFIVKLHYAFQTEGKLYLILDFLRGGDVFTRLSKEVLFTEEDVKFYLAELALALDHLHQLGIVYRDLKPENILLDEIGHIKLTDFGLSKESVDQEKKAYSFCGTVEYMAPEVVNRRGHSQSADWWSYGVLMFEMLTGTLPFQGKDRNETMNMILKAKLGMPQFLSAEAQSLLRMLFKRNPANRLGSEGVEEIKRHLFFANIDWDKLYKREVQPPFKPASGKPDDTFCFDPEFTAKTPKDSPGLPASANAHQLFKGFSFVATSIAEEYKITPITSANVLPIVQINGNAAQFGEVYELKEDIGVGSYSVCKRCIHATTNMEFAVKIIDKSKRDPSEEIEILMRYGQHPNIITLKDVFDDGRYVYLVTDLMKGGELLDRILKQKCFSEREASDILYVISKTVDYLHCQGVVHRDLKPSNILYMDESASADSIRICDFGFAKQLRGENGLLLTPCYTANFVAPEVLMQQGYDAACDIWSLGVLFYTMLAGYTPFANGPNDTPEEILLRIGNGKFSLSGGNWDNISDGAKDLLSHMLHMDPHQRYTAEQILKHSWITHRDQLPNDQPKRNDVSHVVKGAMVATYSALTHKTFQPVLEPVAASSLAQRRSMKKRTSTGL
# Tyrosine-protein kinase CSK (Homo sapiens), sequence (P41240 2-450 limits assumed): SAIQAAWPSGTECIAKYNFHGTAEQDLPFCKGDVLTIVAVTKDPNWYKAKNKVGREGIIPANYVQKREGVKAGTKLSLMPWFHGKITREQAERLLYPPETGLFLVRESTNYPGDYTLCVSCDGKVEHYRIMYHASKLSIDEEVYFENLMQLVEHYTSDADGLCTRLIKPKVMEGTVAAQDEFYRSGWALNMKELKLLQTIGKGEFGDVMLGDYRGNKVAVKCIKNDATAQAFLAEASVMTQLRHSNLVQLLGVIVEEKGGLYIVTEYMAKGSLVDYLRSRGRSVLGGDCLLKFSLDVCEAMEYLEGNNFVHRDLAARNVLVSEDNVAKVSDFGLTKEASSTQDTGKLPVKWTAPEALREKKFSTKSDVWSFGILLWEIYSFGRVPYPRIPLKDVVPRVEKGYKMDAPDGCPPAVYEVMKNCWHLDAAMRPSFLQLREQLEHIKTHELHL
# Cyclin-dependent kinase 9 (Homo sapiens), sequence (P50750 whole entry): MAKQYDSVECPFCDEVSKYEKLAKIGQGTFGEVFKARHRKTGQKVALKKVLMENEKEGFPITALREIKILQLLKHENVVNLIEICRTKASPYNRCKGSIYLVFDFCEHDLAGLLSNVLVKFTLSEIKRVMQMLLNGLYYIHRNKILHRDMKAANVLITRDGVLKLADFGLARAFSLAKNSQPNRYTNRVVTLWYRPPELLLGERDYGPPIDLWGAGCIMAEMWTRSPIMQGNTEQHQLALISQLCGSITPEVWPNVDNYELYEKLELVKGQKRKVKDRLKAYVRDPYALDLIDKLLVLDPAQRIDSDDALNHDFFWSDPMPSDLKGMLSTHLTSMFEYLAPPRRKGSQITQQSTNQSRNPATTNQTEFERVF
# Proto-oncogene tyrosine-protein kinase Src (Homo sapiens), sequence (P12931 2-536 limits assumed): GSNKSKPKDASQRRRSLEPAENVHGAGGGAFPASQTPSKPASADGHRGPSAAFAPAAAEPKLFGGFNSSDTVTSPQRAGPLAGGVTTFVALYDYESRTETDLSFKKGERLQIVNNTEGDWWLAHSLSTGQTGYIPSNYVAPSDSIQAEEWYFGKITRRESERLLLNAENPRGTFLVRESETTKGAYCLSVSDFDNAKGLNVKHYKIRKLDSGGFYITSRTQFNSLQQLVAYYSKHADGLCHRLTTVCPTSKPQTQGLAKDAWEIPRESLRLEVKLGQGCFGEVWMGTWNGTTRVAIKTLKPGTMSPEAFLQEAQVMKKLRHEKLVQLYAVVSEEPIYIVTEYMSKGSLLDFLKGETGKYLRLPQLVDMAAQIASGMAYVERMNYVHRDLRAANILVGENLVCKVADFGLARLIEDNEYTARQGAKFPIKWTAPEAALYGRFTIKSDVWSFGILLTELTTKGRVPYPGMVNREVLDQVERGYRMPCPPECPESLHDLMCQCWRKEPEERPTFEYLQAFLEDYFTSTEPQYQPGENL
smiles,measurement,setting,value
O=C(N[C@@H](C1CC1)C(F)(F)F)c1cc(-c2cnn3cc(-c4ccc(F)cc4)cnc23)cs1,inhibition,[1],0%
same,inhibition,[2],2%
same,fold change (FC),[3],0
same,fold change (FC),[4],0.07
CC(C)[C@H](NC(=O)c1cc(-c2cnn3cc(-c4ccc(OCCN5CCCCC5)cc4)cnc23)cs1)C(F)(F)F,inhibition,[5],12%
same,inhibition,[6],1%
same,fold change (FC),[7],0.08
CNC(=O)c1ccccc1Oc1nc(Nc2cc(OC)c(OC)c(OC)c2)ncc1Br,inhibition,[8],73%
same,fold change (FC),[9],0.03
